Holding throughout (format): cell-based
The target of assay [1] is T1, 3-keto-steroid reductase/17-beta-hydroxysteroid dehydrogenase 7 (Homo sapiens, UniProt P56937).
T1 sequence (P56937 whole entry): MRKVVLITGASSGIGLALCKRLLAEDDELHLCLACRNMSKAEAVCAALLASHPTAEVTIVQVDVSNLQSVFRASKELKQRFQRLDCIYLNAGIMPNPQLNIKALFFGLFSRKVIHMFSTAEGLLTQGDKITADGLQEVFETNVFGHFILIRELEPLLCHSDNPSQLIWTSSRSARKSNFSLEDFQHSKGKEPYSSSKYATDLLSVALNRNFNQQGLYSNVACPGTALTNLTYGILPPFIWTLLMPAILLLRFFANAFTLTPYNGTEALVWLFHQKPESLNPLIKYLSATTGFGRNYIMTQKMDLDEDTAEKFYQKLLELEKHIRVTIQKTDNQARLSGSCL
Briefly: Inhibition of human 17beta-HSD7 expressed in HEK293 cells assessed as inhibition of reduction of [14C]estrone into [14C]estradiol after 7 hrs. In short, it runs like this: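 Intact HEK-293 cells stably overexpressing h17β-HSD7 were plated at 500 000 cells/well in MEM/10% FCS at 37 °C. Fresh medium received 15 000 cpm (~150 nM, below Km) [4-14C]-estrone plus ethanolic inhibitor for 7 h. Steroids were extracted with diethyl ether. Screening used two inhibitor concentrations in duplicate or triplicate and is reported as % inhibition of E1→E2.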

In assay [2] the target is T2, 3-keto-steroid reductase/17-beta-hydroxysteroid dehydrogenase 7 (Homo sapiens) (UniProt P56937).
T2 sequence (whole entry): T1 sequence (P56937 whole entry)
Briefly: Inhibition of human 17beta-HSD7 expressed in HEK293 cells assessed as inhibition of reduction of [14C]dihydrotestosterone into [14C]5alpha-androstane-3beta,17beta-diol at 3 uM after 18 hrs. A digest of the protocol:
(§1)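 Intact HEK-293 cells stably overexpressing h17β-HSD7 (pCMV-neo, G-418 selected) were plated at 500 000 cells/well in MEM with 10% fetal calf serum at 37 °C. Fresh medium received 15 000 cpm (~150 nM) [4-14C]-DHT plus ethanolic inhibitor, and cells were incubated 18 h. Steroids were extracted twice with diethyl ether. Assays were done in duplicate.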

In assay [3] the target is T2, 3-keto-steroid reductase/17-beta-hydroxysteroid dehydrogenase 7 (Homo sapiens). Briefly: Inhibition of human 17beta-HSD7 expressed in HEK293 cells assessed as inhibition of reduction of [14C]dihydrotestosterone into [14C]5alpha-androstane-3beta,17beta-diol at 0.3 uM after 18 hrs. In short, it runs like this:
as §1

A further assay concerns HEK293. Nature of the assay: Inhibition of human 17beta-HSD5 expressed in HEK293 cells assessed as inhibition of conversion of [14C]4-androstene-3,17-dione to [14C]testosterone at 0.3 uM after 20 hrs. In short, it runs like this:
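Intact HEK-293 cells stably transfected with pCMV-neo-h17β-HSD5 were plated at 500 000 cells/well. They were incubated with 15 000 cpm [4-14C]-Δ4-dione and inhibitor in ethanol (0.3 or 3 μM) for 20 h at 37 °C, 5% CO2, in triplicate. Steroids were then extracted, separated and quantified.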

Assay [4] addresses T3, 17-beta-hydroxysteroid dehydrogenase type 1 (Homo sapiens) (UniProt P14061).
T3 sequence (whole entry): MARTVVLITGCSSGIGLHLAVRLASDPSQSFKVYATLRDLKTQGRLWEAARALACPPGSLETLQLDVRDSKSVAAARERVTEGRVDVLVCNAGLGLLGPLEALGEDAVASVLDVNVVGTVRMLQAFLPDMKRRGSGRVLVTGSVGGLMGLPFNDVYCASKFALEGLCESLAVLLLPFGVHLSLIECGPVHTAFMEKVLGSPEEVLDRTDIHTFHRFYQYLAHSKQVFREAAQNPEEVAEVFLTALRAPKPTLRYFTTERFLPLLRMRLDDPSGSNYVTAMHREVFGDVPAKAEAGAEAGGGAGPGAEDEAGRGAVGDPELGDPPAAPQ
Nature of the assay: Inhibition of human 17beta-HSD1 expressed in HEK293 cells assessed as inhibition of reduction of [14C]estrone into [14C]estradiol at 0.1 uM. A digest of the protocol: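 Enzyme source: sonicated HEK-293 cells transfected with the h17β-HSD1 gene. Inhibitor was dissolved in ethanol and tested at final concentrations of 0.1 and 1 μM. The [14C]-E1 to [14C]-E2 assay was run as in an earlier report.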

Assay [5] concerns the target T4, 3-oxo-5-alpha-steroid 4-dehydrogenase 1 (Homo sapiens) (UniProt P18405).
T4 sequence (whole entry): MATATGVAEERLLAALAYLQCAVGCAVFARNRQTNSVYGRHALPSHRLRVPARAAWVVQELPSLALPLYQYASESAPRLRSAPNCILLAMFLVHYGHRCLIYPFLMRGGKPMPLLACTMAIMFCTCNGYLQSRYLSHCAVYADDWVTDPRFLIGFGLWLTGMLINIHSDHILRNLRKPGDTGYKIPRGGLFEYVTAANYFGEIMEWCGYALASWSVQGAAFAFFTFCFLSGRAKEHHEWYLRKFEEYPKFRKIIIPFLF
Nature of the assay: Inhibition of human 5alpha reductase 1 expressed in HEK293 cells assessed as inhibition of conversion of [14C]4-androstene-3,17-dione to [14C]5R-androstane-3,17-dione at 0.3 uM after 1 hr. A digest of the protocol:
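Intact HEK-293 cells transfected with pCMV-neo-h5α-reductase type 1 or type 2 were plated at 500 000 cells/well at 37 °C. They were incubated with 15 000 cpm [14C]-Δ4-dione and inhibitor (final 0.3 or 3 μM), in duplicate, for 1 h (type 1) or 3 h (type 2). Steroids were extracted and separated by TLC (toluene/EtOAc 4:1). Radioactivity gave % transformation and % inhibition.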

Active and inactive are the calls of the source. The calls are words filed in the database; no cut-off is given here.

The term IC50 denotes the concentration that gives 50% inhibition. One may read the inhibition as the drop in the measured response relative to a control, in per cent. Turning to `CCCCCCCCCCN(C=O)C1CC[C@H]2[C@@H]3CC[C@H]4N(C)C(=O)CC[C@]4(C)[C@H]3CC[C@]12C` (stereo partly drawn), the IC50 in assay [1] is 0.195 µM. Moreover, the inhibition in assay [2] was found to be 69%; in assay [3], 49%.

Consider `CN1C(=O)CC[C@]2(C)[C@H]3CC[C@@]4(C)[C@@H](CC[C@@]45CCC(C)(C)C(=O)O5)[C@@H]3CC[C@@H]12`, for which the results for the inhibition (with HEK293; in assay [2]) were 90% and 69%, respectively. For the same molecule, the inhibition result in assay [4] was “inactive”. In addition, the IC50 in assay [1] stood at 0.116 µM. Also, the inhibition result in assay [5] is “Active”.

Source of the values: ChEMBL document CHEMBL1154295, “Potent and selective steroidal inhibitors of 17beta-hydroxysteroid dehydrogenase type 7, an enzyme that catalyzes the reduction of the key hormones estrone and dihydrotestosterone” (J Med Chem, 2009).
